Calls of active or inactive are those of the source. The rule behind the calls is not given here.

For data set [1], the species on record is Danio rerio. Nature of the data set: Effect on suppression of abnormal morphology and death of zebrafish embryo expressing Q102-GFP. Format: organism-based. The following applies: in vivo.
Data set [2] in a line: Inhibition of detergent insoluble aggregation of mutant poly Q102-GFP expressed in zebrafish embryo at 50 uM by filter trap assay. Put shortly: (§1)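 AB wild-type embryos were injected at the 1-2 cell stage with Q102-GFP mRNA. They were then kept in E3 with 1% DMSO plus compound (isoproterenol dissolved in water), with the chorion disrupted; controls received solvent alone. After 24 h at 28.5 °C, lysates were heated in 4% SDS/100 mM DTT, filtered through 0.2 µm cellulose acetate, probed with anti-GFP and quantified by densitometry. Solvent control was set to 100%; n=3-5 injections.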

The test system of the next data set is N2a. Nature of the data set: Inhibition of aggregation of poly Q102-GFP in mouse N2a cells by filter trap assay. Format: cell-based.
For data set [3], the species on record is Danio rerio. Kind of data set: Suppression of inclusion formation in zebrafish embryo expressing poly Q102-GFP protein after 24 hrs at 1 uM. Format: functional, organism-based.
Data set [4] in a line: Suppression of aggregation of poly Q102-GFP mutant expressed in zebrafish embryo by filter trap assay. The method in brief:
as §1

Data set [5] can be described thus: Suppression of aggregation of poly Q102-GFP protein expressed in zebrafish embryo at 10 uM by filter trap assay. Put shortly:
as §1

As for `O=C(N/N=C/c1ccc2ccccc2c1)c1ccc(O)c(O)c1`, the Activity result in the data set filed under Danio rerio [1] is “Not Active”. In addition, the result (in data set [2]; in the data set with N2a) was Active.
As to `COc1c(C)c2c(c(O)c1C/C=C(\C)CCC(=O)O)C(=O)OC2`, in the data set filed under Danio rerio [3], the result was inactive.
For the compound `Cc1cc(O)c(C)c2sc(N)nc12`, the result (in data set [4]; in the data set on N2a) was Active. The Activity result in the data set listed under Danio rerio [1] was “Not Active”.
With `O=C(N/N=C/c1ccc2ccccc2c1)c1cccc(Cl)c1`, the Activity entry in the data set listed under Danio rerio [1] was “Not Active”. Further, the result (in data set [2]; in the data set on N2a) was Active.
Consider `COc1cc(/C=N/N=C(N)N)ccc1OCc1c(C)c(C)c(Br)c(C)c1C.Cl`, for which, in the data set listed under Danio rerio [1], the Activity result is reported as “Not Active”. Besides, in the data set on N2a, the outcome was Active.
For `Nc1c(/N=N/c2ccc(-c3ccc(/N=N/c4cc(S(=O)(=O)O)c5ccccc5c4N)cc3)cc2)cc(S(=O)(=O)O)c2ccccc12`, the outcome in data set [4] was Active.
`CC(C)NCC(O)c1ccc(O)c(O)c1` (centres undefined): in data set [5], the outcome was inactive.

(Values after ChEMBL document CHEMBL1147048, “Identification of anti-prion compounds as efficient inhibitors of polyglutamine protein aggregation in a zebrafish model” (J Biol Chem, 2007).)
